Measured values taken from ChEMBL document CHEMBL3271971, “Antineoplastic and biochemical properties of arylsulfonylhydrazones of 2-formylpyridine N-oxide” (J Med Chem, 1976).

How the values were obtained:
[1] = tested on: Mus musculus; test: Toxicity in C3H mouse allografted with mouse Hepa129 cells assessed as change in body weight at 60 mg/kg administered qd for 6 days (reference value: 13.5%); type: organism-based; parameters: dose 60 mg/kg; conditions: in vivo, 144 h
Summary of the method: (§1)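 Ascitic tumors were transplanted from a donor mouse bearing a 7-day tumor. Daily doses were given for six consecutive days. Percentage body-weight change from onset to termination of therapy served as the index of drug toxicity.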

[2] = tested on: Ehrlich; test: Antineoplastic activity against mouse EAC cells allografted in CD-1 mouse assessed as mouse survival at 40 mg/kg administered qd for 6 days measured for 50 days relative to control; type: functional
Summary of the method: (§2)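 Ascitic tumours were transplanted from an appropriate donor mouse carrying a 7-day tumour growth. Drug was given at 10–60 mg/kg/day for six consecutive days. Sensitivity was judged by prolongation of survival time relative to untreated tumour-bearing controls. Mice were weighed throughout, and percentage weight change from onset to end of therapy indicated toxicity.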

[3] = tested on: Mus musculus; test: Toxicity in C3H mouse allografted with mouse Hepa129 cells assessed as change in body weight at 20 mg/kg administered qd for 6 days (reference value: 13.5%); type: organism-based; parameters: dose 20 mg/kg; conditions: in vivo, 144 h; summary of the method: as §1
[4] = tested on: Mus musculus; test: Effect on RNA synthesis in tumor of CD-1 mouse allografted with mouse S180A cells assessed as [3H]-uridine incorporation at 80 mg/kg, ip pretreated for 3 hrs followed by radiotracer-addition measured after 1 hr relative to control; type: functional; conditions: route intraperitoneal
Summary of the method: (§3)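 Mice bearing 6-day Sarcoma 180 ascites implants received a single ip dose of 80 mg/kg. At the stated pretreatment time they were given ip tracer: 200 μg thymidine-3H, 200 μg uridine-3H or 125 μg DL-leucine-14C. After 1 h of incorporation, specific radioactivity of DNA, RNA or protein was read as % of control incorporation.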

[5] = tested on: Ehrlich; test: Antineoplastic activity against mouse EAC cells allografted in CD-1 mouse assessed as mouse survival at 20 mg/kg administered qd for 6 days measured for 50 days relative to control; type: functional; summary of the method: as §2
[6] = Antineoplastic activity against mouse S180A cells allografted in CD-1 mouse assessed as average survival at maximum effective dose administered qd for 6 days relative to control; type: functional
Summary of the method: (§4)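 Sarcoma 180 ascites cells were transplanted from a donor mouse bearing a 7-day tumour. Each agent was tested at 10–60 mg/kg/day, once daily for six consecutive days, starting 24 h after transplantation, in groups of 5–10 mice. Pooled untreated controls totalled 40 mice. Mice surviving beyond 50 days were counted as 50-day survivors, and body-weight change over therapy served as the toxicity index.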

[7] = tested on: Mus musculus; test: Effect on DNA synthesis in tumor of CD-1 mouse allografted with mouse S180A cells assessed as [3H]-thymidine incorporation at 80 mg/kg, ip pretreated for 3 hrs followed by radiotracer-addition measured after 1 hr relative to control; type: functional; conditions: route intraperitoneal; summary of the method: as §3
[8] = tested on: Ehrlich; test: Antineoplastic activity against mouse EAC cells allografted in CD-1 mouse assessed as average survival at 40 mg/kg administered qd for 6 days (reference value: 14.4 +/- 1.2 days); type: functional; summary of the method: as §2
[9] = tested on: Mus musculus; test: Effect on DNA synthesis in tumor of CD-1 mouse allografted with mouse S180A cells assessed as [3H]-thymidine incorporation at 80 mg/kg, ip pretreated for 1 hr followed by radiotracer-addition measured after 1 hr relative to control; type: functional; conditions: route intraperitoneal
Summary of the method: (§5)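 Sarcoma 180 ascites cells implanted 6 days earlier. Mice received a single ip dose of 10–80 mg/kg, then 1 h later an ip tracer: 200 μg thymidine-3H, 200 μg uridine-3H or 125 μg DL-leucine-14C. Tracer was incorporated for 1 h. Specific activity of tumor-cell DNA, RNA or protein is expressed as % of untreated controls. Values are means of 4-16 mice, each analyzed separately.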

[10] = tested on: Mus musculus; test: Toxicity in C3H mouse allografted with mouse Hepa129 cells assessed as change in body weight at 40 mg/kg administered qd for 6 days (reference value: 13.5%); type: organism-based; parameters: dose 40 mg/kg; conditions: in vivo, 144 h; summary of the method: as §1
[11] = Antineoplastic activity against mouse S180A cells allografted in CD-1 mouse assessed as maximum dose required for increase in mouse survival administered qd for 6 days; type: functional
[12] = tested on: Mus musculus; test: Effect on protein synthesis in tumor of CD-1 mouse allografted with mouse S180A cells assessed as [14C]-leucine incorporation at 80 mg/kg, ip pretreated for 3 hrs followed by radiotracer-addition measured after 1 hr relative to control; type: functional; conditions: route intraperitoneal; summary of the method: as §3
[13] = tested on: L1210; test: Antineoplastic activity against mouse L1210 cells allografted in BDF1 mouse assessed as average survival at 60 mg/kg administered qd for 6 days (reference value: 8.2 +/- 0.4 days); type: functional; summary of the method: as §2
[14] = tested on: Mus musculus; test: Effect on DNA synthesis in tumor of CD-1 mouse allografted with mouse S180A cells assessed as [3H]-thymidine incorporation at 80 mg/kg, ip pretreated for 12 hrs followed by radiotracer-addition measured after 1 hr relative to control; type: functional; conditions: route intraperitoneal; summary of the method: as §3
[15] = tested on: Mus musculus; test: Toxicity in CD-1 mouse allografted with mouse S180A cells assessed as change in body weight at 60 mg/kg administered qd for 6 days (reference value: 23.2%); type: organism-based; parameters: dose 60 mg/kg; conditions: in vivo, 144 h
[16] = tested on: Ehrlich; test: Antineoplastic activity against mouse EAC cells allografted in CD-1 mouse assessed as average survival at 20 mg/kg administered qd for 6 days (reference value: 14.4 +/- 1.2 days); type: functional; summary of the method: as §2
[17] = Antineoplastic activity against 1-formylisoquinoline thiosemicarbazone-resistant mouse S180A cells allografted in CD-1 mouse assessed as average survival at 40 mg/kg administered qd for 6 days (reference value: 14.4 +/- 0.9 days); type: functional; summary of the method: as §2
[18] = tested on: Mus musculus; test: Effect on protein synthesis in tumor of CD-1 mouse allografted with mouse S180A cells assessed as [14C]-leucine incorporation at 20 mg/kg, ip pretreated for 1 hr followed by radiotracer-addition measured after 1 hr relative to control; type: functional; conditions: route intraperitoneal; summary of the method: as §5
[19] = tested on: L1210; test: Antineoplastic activity against mouse L1210 cells allografted in BDF1 mouse assessed as average survival at 20 mg/kg administered qd for 6 days (reference value: 8.2 +/- 0.4 days); type: functional; summary of the method: as §2
[20] = Antineoplastic activity against mouse S180A cells allografted in CD-1 mouse assessed as mouse survival at maximum effective dose administered qd for 6 days measured for 50 days relative to control; type: functional; summary of the method: as §4
[21] = tested on: Mus musculus; test: Effect on DNA synthesis in tumor of CD-1 mouse allografted with mouse S180A cells assessed as [3H]-thymidine incorporation at 40 mg/kg, ip pretreated for 1 hr followed by radiotracer-addition measured after 1 hr relative to control; type: functional; conditions: route intraperitoneal; summary of the method: as §5
[22] = tested on: Ehrlich; test: Antineoplastic activity against mouse EAC cells allografted in CD-1 mouse assessed as average survival at 60 mg/kg administered qd for 6 days (reference value: 14.4 +/- 1.2 days); type: functional; summary of the method: as §2
[23] = tested on: Mus musculus; test: Effect on RNA synthesis in tumor of CD-1 mouse allografted with mouse S180A cells assessed as [3H]-uridine incorporation at 80 mg/kg, ip pretreated for 12 hrs followed by radiotracer-addition measured after 1 hr relative to control; type: functional; conditions: route intraperitoneal; summary of the method: as §3
[24] = Antineoplastic activity against mouse S180A cells allografted in CD-1 mouse assessed as average survival at 60 mg/kg administered qd for 6 days (reference value: 12.9 +/- 1.2 days); type: functional; summary of the method: as §2
[25] = tested on: Mus musculus; test: Toxicity in BDF1 mouse allografted with mouse L1210 cells assessed as change in body weight at 40 mg/kg administered qd for 6 days (reference value: 13.6%); type: organism-based; parameters: dose 40 mg/kg; conditions: in vivo, 144 h; summary of the method: as §1

SMILES: Cc1ccc(S(=O)(=O)N/N=C/c2cccc[n+]2[O-])cc1
- Activity [1]: -1.6%
- survival at 40 mg/kg [2]: 50%
- Activity [3]: 11%
- Activity [4]: 62%
- survival at 20 mg/kg [5]: 10%
- T/C [6]: 307%
- Activity [7]: 53%
- Survival [8]: 47 days
- Activity [9]: 59%
- Activity [10]: 2.3%
- Activity [11]: 60 mg/kg
- Activity [12]: 70%
- Survival [13]: 11.8 days
- Activity [14]: 57%
- Activity [15]: -8%
- Survival [16]: 34.6 days
- Survival [17]: 24.4 days
- Activity [18]: 95%
- Survival [19]: 8.6 days
- Survival [20]: 0%
- Activity [21]: 67%
- Survival [22]: 40.8 days
- Activity [23]: 102%
- Survival [24]: 38.4 days
- Activity [25]: 2.8%
